Assays:
Escherichia coli K-12 [1] = experiment: Effect on Escherichia coli K-12 ER2738 biofilm formation at 400 uM after 24 hrs by crystal violet reporter assay relative to control; format: functional; settings: ER2738, 24 h
How it was run: (§1)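 Initial single-concentration screen for effect on biofilm development. Bacteria were incubated statically with or without compound for 24 h. Medium and planktonic cells were removed and wells were water-washed. Attached biofilm was stained with crystal violet, washed, and the stain was solubilized in ethanol and read at A540. Results were expressed relative to untreated control as means of three experiments.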

Acinetobacter baumannii = experiment: Effect on Acinetobacter baumannii biofilm formation at 400 uM after 24 hrs by crystal violet reporter assay relative to control; format: functional; settings: read-out: INH; how it was run: as §1
[2] = Toxicity in sheep RBC assessed as induction of hemolysis; format: cell-based, Ovis aries; settings: erythrocyte
Escherichia coli K-12 [3] = experiment: Effect on Escherichia coli K-12 ER2738 biofilm formation by crystal violet reporter assay relative to control; format: functional, organism-based
How it was run: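 E. coli biofilm development was measured under static conditions by crystal violet reporter assay. Cultures were grown with or without compound for 24 h, then planktonic cells and medium were removed and wells were water-washed. Biofilm was stained with crystal violet, and the retained dye was ethanol-solubilized and quantified at A540 against untreated control.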

Escherichia coli K-12 [4] = experiment: Dispersion of preformed Escherichia coli K-12 ER2738 biofilm by crystal violet reporter assay relative to control

SMILES	inhibition at 400 µM (Escherichia coli K-12 [1])	inhibition at 400 µM (Acinetobacter baumannii)	further results
CC(C)(C)NC(=O)Cn1cc(CCCc2c[nH]c(N)n2)nn1	17.6%	21.2%	–
Nc1nc(CCCc2cn(CC(=O)Nc3ccccc3)nn2)c[nH]1	-142%	23%	–
CCCCCCNC(=O)Cn1cc(CCCc2c[nH]c(N)n2)nn1	-30.3%	31.4%	–
CCCCCCCCCCNC(=O)Cn1cc(CCCCCc2c[nH]c(N)n2)nn1	58.9%	–	–
COc1ccc(CCNC(=O)Cn2cc(CCCc3c[nH]c(N)n3)nn2)cc1.Cl	–	8.5%	Activity [2]: > 800 µM
Nc1nc(CCCc2cn(CC(=O)NC3CCCCC3)nn2)c[nH]1	-169%	–	–
CCCCCCCCNC(=O)Cn1cc(CCCCCc2c[nH]c(N)n2)nn1.Cl	–	–	IC50 (Escherichia coli K-12 [3]): 13 µM; Activity [2]: 675 µM; EC50 (Escherichia coli K-12 [4]): Not Active
CCCCCCCCCCNC(=O)Cn1cc(CCCc2c[nH]c(N)n2)nn1.Cl	90.8%	28.3%	IC50 (Escherichia coli K-12 [3]): 36.9 µM; Activity [2]: 487 µM; EC50 (Escherichia coli K-12 [4]; Escherichia coli, ER2738, read-out: EC50): 120 µM
COc1ccc(CNC(=O)Cn2cc(CCCc3c[nH]c(N)n3)nn2)cc1	-19.9%	17.5%	–
Nc1nc(CCCc2cn(CC(=O)NC3CCCC3)nn2)c[nH]1	-47.8%	15.9%	–
Nc1nc(CCCCCc2cn(CC(=O)NCCc3ccccc3)nn2)c[nH]1	-174%	–	–
Nc1nc(CCCc2cn(CC(=O)N3CCCC3)nn2)c[nH]1	2.6%	6.2%	–
Nc1nc(CCCc2cn(CC(=O)N3CCOCC3)nn2)c[nH]1	-183%	30.3%	–
Nc1nc(CCCc2cn(CC(=O)NCCc3ccccc3)nn2)c[nH]1	-41.8%	20.8%	–
CCCCCCCCCCCCCCNC(=O)Cn1cc(CCCc2c[nH]c(N)n2)nn1	57.8%	36.4%	–
COc1ccc(NC(=O)Cn2cc(CCCc3c[nH]c(N)n3)nn2)cc1	-169%	–	–
Cl.Nc1nc(CCCc2cn(CC(=O)NCc3ccccc3)nn2)c[nH]1	–	19.5%	Activity [2]: > 800 µM
CC(C)NC(=O)Cn1cc(CCCc2c[nH]c(N)n2)nn1	-127%	13.6%	–
Nc1nc(CCCCCc2cn(CC(=O)Nc3ccccc3)nn2)c[nH]1	-143%	–	–
Nc1nc(CCCc2cn(CC(=O)NCCCc3ccccc3)nn2)c[nH]1	-176%	23.2%	–

— ChEMBL document CHEMBL1268815, “Modulating the development of E. coli biofilms with 2-aminoimidazoles” (Bioorg Med Chem Lett, 2010)
